PMC6510378 (Clinical and Translational Science, 2019)

Legend:
[1] = MAD study part 1; assay type: in vivo, human
In short: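 Healthy young Japanese, young non-Japanese and elderly non-Japanese adults got a single oral dose (10, 20 or 50 mg) or placebo on day 1. After a 4-day washout, dosing was once daily on days 5–18. PK-day doses were taken with 240 mL water after a 10-hour fast, with no food for 4 h. Plasma drug was measured by validated HPLC-MS/MS. Values below the limit of quantification were set to zero.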

[2] = Urine PK, 10-mg, 20-mg and 50-mg cohorts; assay type: in vivo, human; conditions: parent ASP3662
In short: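 Urine drug concentration was measured by validated HPLC-MS/MS. Subjects were healthy young Japanese, young non-Japanese and elderly non-Japanese adults given oral doses of 10, 20 or 50 mg: single dose day 1, 4-day washout, then once daily on days 5–18. Dosing was fasted on PK days.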

[3] = MAD part 1, day 1 single dose 10 mg, young Japanese, n=8
[4] = MAD part 1, day 1 single dose 20 mg, elderly non-Japanese, n=9
[5] = MAD part 1, day 1 single dose 20 mg, young Japanese, n=8
[6] = MAD part 1, day 1 single dose 20 mg, young non-Japanese, n=8
[7] = MAD part 1, day 1 single dose 50 mg, young Japanese, n=8
[8] = MAD part 1, day 1 single dose 50 mg, young non-Japanese, n=8
[9] = MAD part 1, day 18 multiple dose q.d. 14 days 10 mg, young Japanese, n=8
[10] = MAD part 1, day 18 multiple dose q.d. 14 days 20 mg, elderly non-Japanese, n=9
[11] = MAD part 1, day 18 multiple dose q.d. 14 days 20 mg, young Japanese, n=8
[12] = MAD part 1, day 18 multiple dose q.d. 14 days 20 mg, young non-Japanese, n=8
[13] = MAD part 1, day 18 multiple dose q.d. 14 days 50 mg, young Japanese, n=8
[14] = MAD part 1, day 18 multiple dose q.d. 14 days 50 mg, young non-Japanese, n=7

## Cn1c(-c2ccc(C(N)=O)cc2F)nnc1C(C)(C)Oc1c(F)cc(Cl)cc1F [ASP3662]
[1]; [3]
  CL/F, Mean (SD): 9.254 (4.086) L/hour
  CL/F, Median: 7.651 L/h
  CL/F, Min–max: 5.05 to 15.3 L/h
[1]; [4]
  CL/F, Mean (SD): 6.99 (2.152) L/hour
  CL/F, Median: 6.567 L/h
  CL/F, Min–max: 3.8 to 10.4 L/h
[1]; [5]
  CL/F, Mean (SD): 9.993 (2.926) L/hour
  CL/F, Median: 9.182 L/h
  CL/F, Min–max: 6.03 to 15.0 L/h
[1]; [6]
  CL/F, Mean (SD): 7.412 (2.61) L/hour
  CL/F, Median: 7.279 L/h
  CL/F, Min–max: 4.33 to 11.7 L/h
[1]; [7]
  CL/F, Mean (SD): 6.758 (1.787) L/hour
  CL/F, Median: 6.240 L/h
  CL/F, Min–max: 4.30 to 9.40 L/h
[1]; [8]
  CL/F, Mean (SD): 7.005 (2.789) L/hour
  CL/F, Median: 7.259 L/h
  CL/F, Min–max: 2.53 to 10.1 L/h
[1]; [9]
  CL/F, Mean (SD): 6.07 (2.591) L/hour
  CL/F, Median: 5.708 L/h
  CL/F, Min–max: 3.02 to 9.87 L/h
  Ctrough, Mean (SD): 37.65 (30.42) ng/mL
  Ctrough, Median: 24.76 ng/mL
  Ctrough, Min–max: 13.5 to 84.0 ng/mL
[1]; [10]
  CL/F, Mean (SD): 5.675 (1.649) L/hour
  CL/F, Median: 5.675 L/h
  CL/F, Min–max: 2.81 to 8.51 L/h
  Ctrough, Mean (SD): 63.58 (49.38) ng/mL
  Ctrough, Median: 52.25 ng/mL
  Ctrough, Min–max: 26.1 to 184 ng/mL
[1]; [11]
  CL/F, Mean (SD): 8.322 (2.562) L/hour
  CL/F, Median: 8.117 L/h
  CL/F, Min–max: 4.47 to 13.5 L/h
  Ctrough, Mean (SD): 34.01 (24.86) ng/mL
  Ctrough, Median: 26.35 ng/mL
  Ctrough, Min–max: 13.7 to 92.1 ng/mL
[1]; [12]
  CL/F, Mean (SD): 6.487 (2.372) L/hour
  CL/F, Median: 6.473 L/h
  CL/F, Min–max: 3.64 to 10.3 L/h
  Ctrough, Mean (SD): 58.68 (40.91) ng/mL
  Ctrough, Median: 42.71 ng/mL
  Ctrough, Min–max: 19.9 to 132 ng/mL
[1]; [13]
  CL/F, Mean (SD): 10.46 (12.75) L/hour
  CL/F, Median: 6.58 L/h
  CL/F, Min–max: 3.80 to 41.8 L/h
  Ctrough, Mean (SD): 115.3 (59.73) ng/mL
  Ctrough, Median: 103.3 ng/mL
  Ctrough, Min–max: 21.0 to 223 ng/mL
[1]; [14]
  CL/F, Mean (SD): 5.507 (2.275) L/hour
  CL/F, Median: 5.607 L/h
  CL/F, Min–max: 1.86 to 8.76 L/h
  Ctrough, Mean (SD): 261.3 (267.1) ng/mL
  Ctrough, Median: 175.2 ng/mL
  Ctrough, Min–max: 60.4 to 841 ng/mL
[2]
  amount recovered from urine: < 0.3 % of the administered dose
